According to ChEMBL document CHEMBL1138178, “Identification of novel parasitic cysteine protease inhibitors by use of virtual screening. 2. The available chemical directory” (J Med Chem, 2006):
Where a SMILES comes first, the peptide text is derived from it. The star is where a group is joined. Cbz = O=C(OCc1ccccc1)*; OBn = c1ccc(CO*)cc1

Legend:
[1] = system: Plasmodium falciparum; assay: Antimalarial activity against Plasmodium falciparum W2; format: functional, organism-based
How it was run: (§1)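 Sorbitol-synchronized chloroquine-resistant W2 P. falciparum at 1% parasitemia, 2% hematocrit, RPMI-1640 with 10% human serum, 3% O2/6% CO2/91% N2; compounds from DMSO (max 0.1%) for 48 h; fixed in 1% formaldehyde 48 h, stained with 1 nM YOYO-1 in 0.1% Triton X-100; parasitemia by flow cytometry; IC50 from percent control parasitemia versus concentration.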

[2] = system: Leishmania donovani; assay: Antileishmanial activity against Leishmania donovani promastigotes; format: functional, organism-based
[3] = system: Vero; assay: Cytotoxicity against Vero cells up to 50 uM; format: functional, cell-based, Chlorocebus sabaeus
How it was run: (§2)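 VERO monkey kidney fibroblast cells tested simultaneously with antileishmanial screen; cytotoxicity read by neutral red assay; IC50 computed from growth inhibition curve.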

[4] = system: Plasmodium falciparum; assay: Antimalarial activity against Plasmodium falciparum W2 up to 20 uM; format: functional, organism-based; how it was run: as §1
[5] = system: Vero; assay: Cytotoxicity against Vero cells; format: functional, cell-based; details: Chlorocebus sabaeus; how it was run: as §2
[6] = biological target: T1, Cysteine protease falcipain-3 (Plasmodium falciparum, UniProt Q9NBA7); assay: Inhibition of falcipain3
T1 sequence (Q9NBA7 whole entry): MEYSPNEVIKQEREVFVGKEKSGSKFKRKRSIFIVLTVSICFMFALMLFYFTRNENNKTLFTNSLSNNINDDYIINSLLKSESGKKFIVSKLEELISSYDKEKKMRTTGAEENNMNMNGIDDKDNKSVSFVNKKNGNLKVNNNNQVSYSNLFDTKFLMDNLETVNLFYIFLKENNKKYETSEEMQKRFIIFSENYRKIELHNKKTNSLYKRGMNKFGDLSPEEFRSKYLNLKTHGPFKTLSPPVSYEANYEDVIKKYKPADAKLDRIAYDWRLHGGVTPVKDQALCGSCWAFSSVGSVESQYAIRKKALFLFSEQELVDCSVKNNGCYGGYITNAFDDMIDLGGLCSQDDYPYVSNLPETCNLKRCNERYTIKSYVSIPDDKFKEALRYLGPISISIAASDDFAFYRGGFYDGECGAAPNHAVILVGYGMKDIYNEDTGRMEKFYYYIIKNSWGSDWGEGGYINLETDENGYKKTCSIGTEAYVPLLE

[7] = biological target: T2, Falcipain 2 (Plasmodium falciparum, UniProt Q9N6S8); assay: Inhibition of falcipain2
T2 sequence (Q9N6S8 whole entry): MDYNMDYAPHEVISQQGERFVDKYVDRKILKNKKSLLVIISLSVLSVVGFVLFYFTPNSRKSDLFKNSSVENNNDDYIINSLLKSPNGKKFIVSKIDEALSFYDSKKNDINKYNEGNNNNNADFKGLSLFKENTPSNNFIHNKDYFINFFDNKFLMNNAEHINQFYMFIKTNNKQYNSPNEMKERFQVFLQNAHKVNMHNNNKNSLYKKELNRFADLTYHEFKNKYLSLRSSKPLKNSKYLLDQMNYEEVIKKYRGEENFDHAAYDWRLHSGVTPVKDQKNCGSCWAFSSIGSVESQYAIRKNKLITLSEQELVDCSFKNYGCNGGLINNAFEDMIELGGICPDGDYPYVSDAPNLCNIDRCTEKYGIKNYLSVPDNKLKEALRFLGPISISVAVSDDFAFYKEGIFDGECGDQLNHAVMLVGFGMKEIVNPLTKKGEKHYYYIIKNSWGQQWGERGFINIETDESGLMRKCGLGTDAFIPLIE

[8] = biological target: T3, Cysteine protease (Leishmania donovani, UniProt Q95WR6); assay: Inhibition of Leishmania donovani cysteine protease
T3 sequence (Q95WR6 whole entry): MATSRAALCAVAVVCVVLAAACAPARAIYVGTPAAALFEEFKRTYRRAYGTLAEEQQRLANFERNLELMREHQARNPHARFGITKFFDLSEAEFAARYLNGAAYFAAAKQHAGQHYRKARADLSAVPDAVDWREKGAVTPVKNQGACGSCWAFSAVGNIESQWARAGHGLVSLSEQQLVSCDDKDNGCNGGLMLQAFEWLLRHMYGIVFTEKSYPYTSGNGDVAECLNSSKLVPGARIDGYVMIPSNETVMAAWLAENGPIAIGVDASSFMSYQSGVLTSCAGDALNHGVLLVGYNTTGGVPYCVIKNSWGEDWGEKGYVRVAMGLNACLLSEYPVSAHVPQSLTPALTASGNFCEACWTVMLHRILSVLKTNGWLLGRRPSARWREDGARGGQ
How it was run: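 Major cysteine protease purified from L. donovani promastigotes on Con A Sepharose; buffer 100 mM sodium acetate pH 5.5, 10 mM DTT, 0.1% Triton X-100, 1 mM EDTA; enzyme preincubated with compounds (DMSO stock) 10 min at 37 °C; Z-Phe-Arg-AMC at 10 µM final; 30 min at 37 °C; released AMC read fluorometrically.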

[9] = Leishmania donovani, read-out: IC50

Row | IC50 [1] [µM] | IC50 [6] [µM] | IC50 [7] [µM] | SMILES | also measured
1 | 2.8 | – | – | COc1ccc(-c2cncc(-c3cc(NCCCn4ccnc4)nc(C)n3)c2)cc1 | –
2 | 20 | – | – | Cn1c(CSc2ccnc3cc(Cl)ccc23)nnc1SCC(=O)N1CCOCC1 | IC50 [2]: Not Active; IC50 [3]: Non-toxic
3 | 16.6 | – | – | Cn1c(CSCC(=O)Nc2ccccc2)nnc1SCC(=O)Nc1cccc(Cl)c1 | IC50 [2]: Not Active; IC50 [3]: Non-toxic
4 | – | – | – | CCOC(=O)C1CCN(S(=O)(=O)c2ccc(CNC(=O)c3ccccc3)s2)CC1 | IC50 [2, 9]: 50.4 µM; IC50 [3]: Non-toxic; IC50 [4]: Not Active
5 | 0.13 | – | – | c1ccc(-c2nc(NCCCn3ccnc3)cc(-c3ccncc3)n2)cc1 | IC90 ([2]; Leishmania donovani): 98.2 µM; IC50 [2, 9]: 50.5 µM; IC50 [3]: Non-toxic
6 | 0.94 | – | – | c1ccc(-c2nc(NCCCn3ccnc3)cc(-c3cccnc3)n2)cc1 | IC90 ([2]; Leishmania donovani): 56.1 µM; IC50 [2, 9]: 12.6 µM; IC50 [5]: 40.7 µM
7 | – | 37.7 | 5.4 | O=S(=O)(c1ccc(-c2ccc(S(=O)(=O)N3CCOCC3)s2)s1)N1CCOCC1 | –
8 | 11.5 | – | – | COc1ccc(-c2cncc(-c3cc(NCc4ccco4)nc(C)n3)c2)cc1 | IC50 [2]: Not Active; IC50 [3]: Non-toxic
9 | 6 | – | – | O=S(=O)(c1ccc2c(c1)C(=NO)c1cc(S(=O)(=O)N3CCOCC3)ccc1-2)N1CCOCC1 | IC90 ([2]; Leishmania donovani): 81 µM; IC50 [2, 9]: 52.7 µM; IC50 [3]: Non-toxic
10 | – | – | – | COC(=O)c1sccc1NC(=O)CSCc1ccc(Cl)cc1 | IC50 [2, 9]: 45 µM; IC50 [3]: Non-toxic; IC50 [4]: Not Active
11 | – | > 50 | 1.6 | Cc1cccc(NC(=O)Cn2c(O)c(/N=N/C(=O)C(=O)NCc3ccccc3)c3ccccc32)c1 | –
12 | – | > 50 | 2.9 | Cc1ccc(S(=O)(=O)N(C)C)cc1NS(=O)(=O)c1ccc(-c2ccon2)s1 | –
13 | – | > 50 | 4.6 | CCCc1cc(O)nc(SCC(=O)NCCSCc2ccco2)n1 | –
14 | – | > 50 | 6.5 | Cn1c(O)c(/N=N/C(=O)CCCCC(=O)/N=N/c2c(O)n(C)c3ccccc23)c2ccccc21 | –
15 | – | 38.5 | 10.8 | O=C(Cn1nnc(-c2ccccc2)n1)NNC=NOCc1c(F)cccc1Cl | –
16 | – | – | – | O=C(CS(=O)(=O)c1ccc(Cl)cc1)NCCS(=O)(=O)c1ccccc1 | IC50 [8]: 24.9 µM
17 | – | – | – | O=C(N[C@@H](COCc1ccccc1)C(=O)ON1C(=O)CCC1=O)OCc1ccccc1 | IC50 [8]: 23.5 µM
18 | – | > 50 | 3.4 | CCCS(=O)(=O)c1cscc1NC(=O)CSCCS(=O)(=O)c1ccc(Cl)cc1 | –
19 | – | – | – | COc1ccc(-c2ccnc(SCC(=O)NCCSCc3ccco3)n2)cc1 | IC50 [2, 9]: 79.4 µM; IC50 [3]: Non-toxic; IC50 [4]: Not Active
20 | 0.44 | – | – | Brc1cncc(-c2cc(NCCCn3ccnc3)nc(-c3ccccc3)n2)c1 | IC90 ([2]; Leishmania donovani): 15.4 µM; IC50 [2, 9]: 7.8 µM; IC50 [5]: 32.2 µM
21 | – | > 50 | 50 | N=C(CS(=O)(=O)Cc1ccc(F)cc1)NOC(=O)c1cccs1 | –
22 | – | 18.8 | 15.3 | O=C(CCSSCCC(=O)NCc1ccccc1)NCc1ccccc1 | –
23 | 2.6 | – | – | Cc1nc(NCCCn2ccnc2)cc(-c2cncc(-c3ccc(F)cc3)c2)n1 | IC90 ([2]; Leishmania donovani): 85 µM; IC50 [2, 9]: 41.2 µM; IC50 [5]: 41.2 µM

Row | IC50 [1] [µM] | IC50 [6] [µM] | IC50 [7] [µM] | SMILES | also measured
24 | – | > 50 | 52.3 | O=C(CSc1nnc(O)n1Cc1ccco1)c1ccc2c(c1)OCCO2 | –
25 | – | > 50 | 54.3 | Cc1csc(Cn2nc(CC(=O)N/N=C/c3ccccc3)c3ccccc3c2=O)n1 | –
26 | – | 49.2 | 14.3 | COC(=O)c1ccsc1NC(=O)CN1CCN(S(=O)(=O)c2ccc(Cl)cc2)CC1 | –
27 | 20 | – | – | Cn1c(CSCC(=O)Nc2ccccc2)nnc1SCC(=O)Nc1ccccc1 | IC50 [2]: Not Active; IC50 [3]: Non-toxic
28 | – | 34 | 19 | Cc1ccc(S(=O)(=O)NC(=O)NCC2CCN(S(=O)(=O)c3ccccc3)CC2)cc1 | –
29 | – | > 50 | 13.2 | Cc1nc(C)nc(N(CCS(=O)(=O)c2ccccc2)CCS(=O)(=O)c2ccccc2)n1 | –
30 | – | – | – | O=S(=O)(NCCSCc1ccco1)c1cc(S(=O)(=O)c2ccccc2)cs1 | IC50 [2, 9]: 54.1 µM; IC50 [3]: Non-toxic; IC50 [4]: Not Active
31 | – | 11.4 | 1.4 | O=S(=O)(NCc1ccco1)c1ccc2c(c1)Cc1cc(S(=O)(=O)NCc3ccco3)ccc1-2 | –
32 | 20 | – | – | CSc1cc(CSc2ccc(Cl)cc2)nc(-c2ccccn2)n1 | IC90 ([2]; Leishmania donovani): 106 µM; IC50 [2, 9]: 50 µM; IC50 [3]: Non-toxic
33 | 3.9 | – | – | O=C(COCC(=O)N/N=C/CCc1ccccc1)N/N=C/CCc1ccccc1 | IC50 [2]: Not Active; IC50 [3]: Non-toxic
34 | – | – | – | O=C(CSc1nc2ccccc2o1)NCCSCc1ccco1 | IC50 [8]: 43 µM
35 | – | 56.6 | 47.8 | O=S(=O)(Cc1ccc(Cl)cc1)Cc1nc(-c2ccsc2)no1 | –
36 | – | > 50 | 10.4 | COC(=O)c1sccc1NC(=O)CC(=O)Nc1ccsc1C(=O)OC | –
37 | 9.5 | – | – | C[C@@H](C(=O)NCCS(=O)(=O)c1ccc(Br)cc1)S(=O)(=O)c1ccccc1 | IC50 [2]: Not Active; IC50 [5]: 48.4 µM
38 | > 2.5 | – | – | O=C(CSCc1c(F)cccc1Cl)NCCSCc1ccco1 | IC50 [2, 9]: 107 µM; IC50 [3]: Non-toxic
39 | 20 | – | – | O=C(NCc1ccncc1)c1ccc(-c2cnn(Cc3ccccc3)c2)nc1 | –
40 | 9.5 | 31.2 | 13.8 | CCOC(=O)c1c2cc(OCC(=O)NCc3ccco3)ccc2n2ccccc12 | –
41 | – | – | – | O=C(CNC(=O)OCc1ccccc1)N[C@@H](Cc1ccccc1)C(=O)OCc1ccccc1 (Cbz-Gly-Phe-OBn) | IC50 [8]: 31.4 µM
42 | – | – | – | C[C@@H]1[C@H](O)[C@@H](C)/C=C/C=C/C=C/C=C/C=C/C=C/C=C/[C@H](O[C@@H]2O[C@H](C)[C@@H](O)[C@H](N)[C@@H]2O)C[C@@H]2O[C@](O)(C[C@@H](O)C[C@@H](O)[C@H](O)CC[C@@H](O)C[C@@H](O)CC(=O)O[C@H]1C)C[C@H](O)[C@H]2C(=O)O [AMPHOTERICIN B] | IC90 ([2]; Leishmania donovani): 0.3 µM; IC50 [2, 9]: 0.04 µM
43 | – | 0.075 | – | CC(C)C[C@H](NC(=O)[C@H]1O[C@@H]1C(=O)O)C(=O)NCCCCN=C(N)N [E-64] | –
44 | – | – | – | CC(=O)N[C@@H](CC(C)C)C(=O)N[C@@H](CC(C)C)C(=O)N[C@H](C=O)CCCNC(=N)N [LEUPEPTIN] | IC50 [8]: 0.01 µM
45 | – | – | – | N=C(N)c1ccc(OCCCCCOc2ccc(C(=N)N)cc2)cc1 [PENTAMIDINE] | IC90 ([2]; Leishmania donovani): 8.3 µM; IC50 [2, 9]: 2.5 µM

Row | SMILES | IC50 [1] [µM] | IC50 [6] [µM] | IC50 [7] [µM] | also measured
46 | C[C@@H]1CC[C@H]2[C@@H](C)C(=O)O[C@@H]3O[C@@]4(C)CC[C@@H]1[C@]32OO4 [ARTEMISININ] | 0.008 | – | – | –
